≈ marks a conversion by molar mass, not a printed value.
How the values were obtained:
[1] = target: T1, Melanin-concentrating hormone receptor 1 (Homo sapiens, UniProt Q99705); experiment: Displacement of [125I]MCH from human MCHR1 expressed in CHO cells after 1 hr by scintillation counting; format: cell-based
Outline: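 CHO cell membranes stably expressing human or rat MCHR1 incubated 1 h at room temperature with [125I]MCH(4−19) and compound at various concentrations. Filtration through GF/C glass filters, bound radioactivity counted by scintillation. IC50 from one experiment in duplicate.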

[2] = target: T2, 5-hydroxytryptamine receptor 2C (Homo sapiens, UniProt P28335); experiment: Displacement of [3H]mesulergine from human 5HT2C receptor expressed in CHO cells after 1 hr by scintillation counting; format: cell-based
T2 sequence (P28335 whole entry): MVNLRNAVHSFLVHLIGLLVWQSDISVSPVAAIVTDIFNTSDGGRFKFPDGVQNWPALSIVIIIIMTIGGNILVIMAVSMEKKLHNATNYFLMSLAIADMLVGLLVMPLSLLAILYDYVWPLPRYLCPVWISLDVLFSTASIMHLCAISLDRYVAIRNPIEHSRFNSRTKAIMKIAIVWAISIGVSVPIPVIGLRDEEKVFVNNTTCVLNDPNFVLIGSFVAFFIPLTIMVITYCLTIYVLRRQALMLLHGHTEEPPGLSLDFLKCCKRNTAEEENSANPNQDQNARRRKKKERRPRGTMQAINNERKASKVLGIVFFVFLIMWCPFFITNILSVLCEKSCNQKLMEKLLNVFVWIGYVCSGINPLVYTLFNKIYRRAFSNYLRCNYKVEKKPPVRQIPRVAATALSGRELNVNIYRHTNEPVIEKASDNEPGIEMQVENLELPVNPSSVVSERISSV
Outline: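 Membranes from CHO cells stably expressing human 5-HT2c incubated 1 h at room temperature with [3H]mesulergine and compound at various concentrations. Terminated by GF/C filtration, filter radioactivity counted by scintillation. IC50 from one experiment in duplicate.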

[3] = target: T1, Melanin-concentrating hormone receptor 1; experiment: Antagonist activity at human MCHR1 expressed in CHO cells assessed as inhibition of MCH-induced [3H]arachidonic acid release […] by liquid scintillation counting; format: functional, cell-based; settings: in the assay text read “45 mins” for “16 hrs”
Outline: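 Human MCHR1-CHO cells seeded at 50 000/well, cultured 1 day, then loaded with [3H]arachidonic acid (0.2 μCi/well) for 16 h. Washed with DMEM containing 20 mM HEPES pH 7.4 and 0.2% BSA. Compound preincubated 30 min at 37 °C, MCH added, 45 min incubation, medium radioactivity by liquid scintillation.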

[4] = Solubility of the compound in JP2 solution at 10 mM; format: physicochemical
Outline: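 The 10 mM DMSO solution of compound was added to JP2 until opalescence appeared.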

T1 sequence (Q99705 whole entry): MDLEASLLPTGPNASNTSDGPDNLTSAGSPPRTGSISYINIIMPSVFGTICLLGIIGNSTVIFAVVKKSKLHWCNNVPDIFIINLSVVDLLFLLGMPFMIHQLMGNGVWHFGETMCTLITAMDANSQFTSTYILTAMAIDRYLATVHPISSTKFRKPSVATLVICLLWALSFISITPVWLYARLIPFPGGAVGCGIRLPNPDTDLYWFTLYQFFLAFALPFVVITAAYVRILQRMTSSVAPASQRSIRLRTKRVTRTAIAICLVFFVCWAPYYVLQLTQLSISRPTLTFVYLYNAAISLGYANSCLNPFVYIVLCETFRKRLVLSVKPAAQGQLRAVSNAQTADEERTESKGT

Row | SMILES | IC50 [1] [nM] | IC50 [2] [nM] | IC50 [3] [nM] | solubility [4] [µg/mL]
1 | CCc1c(NC(=O)c2ccc(-c3ccc(F)cc3)cc2)ccc2cc(CN3CCCC3)cnc12 | 100 | > 1000 | – | –
2 | O=C(Nc1ccc2cc(CN3CCCC3)cnc2c1)c1ccc(-c2ccccc2)nc1 | 73 | – | – | –
3 | O=C(Nc1ccc2cc(CN3CCCC3)cnc2c1)N1CCC(c2ccccc2)CC1 | 100 | – | – | –
4 | O=C(Nc1ccc2cc(CN3CCCC3)cnc2c1)c1ccc(-c2ccc(F)cc2)cc1 | 2.8 | 160 | 9.2 | 1.5 (≈ 3.53 µM)
5 | Cc1ccc(-c2ccc(C(=O)Nc3ccc4cc(CN5CCCC5)cnc4c3)cc2)cc1 | 2.2 | 660 | – | –
6 | Cc1ccc(-c2ccc(C(=O)Nc3ccc4cc(CN5CCCC5)cnc4c3)cn2)cc1 | 18 | 570 | – | –
7 | Cc1ccc(C2CCN(C(=O)Nc3ccc4cc(CN5CCCC5)cnc4c3)CC2)cc1 | 23 | – | – | –
8 | COc1ccc(-c2ccc(C(=O)Nc3ccc4cc(CN5CCCC5)cnc4c3)cn2)cc1 | 26 | – | – | –
9 | O=C(Nc1ccc2c(c1)CCC(CN1CCCC1)=C2)c1ccc(-c2ccc(F)cc2)cc1 | – | 0.53 | 17 | < 0.03

The next lines start with the values.

Row | IC50 [1] [nM] | IC50 [2] [nM] | IC50 [3] [nM] | solubility [4] [µg/mL] | SMILES
10 | 1.3 | 7.4 | 10 | – | Cc1cc2cc(CN3CCCC3)cnc2cc1NC(=O)c1ccc(-c2ccc(F)cc2)cc1
11 | 1.8 | 760 | 7 | – | Cc1c(NC(=O)c2ccc(-c3ccccc3)cc2)ccc2cc(CN3CCCC3)cnc12
12 | 0.74 | 630 | 8.5 | – | O=C(Nc1ccc2cc(CN3CCCC3)cnc2c1)c1ccc(-c2ccc(Cl)cc2)cc1
13 | 0.92 | 78 | 2.3 | – | O=C(Nc1ccc2cc(CN3CCCC3)cnc2c1F)c1ccc(-c2ccc(F)cc2)cc1
14 | 1.4 | 280 | 8.4 | – | O=C(Nc1cc2ncc(CN3CCCC3)cc2cc1F)c1ccc(-c2ccc(F)cc2)cc1
15 | 1 | 540 | 11 | – | Cc1ccc(-c2ccc(C(=O)Nc3ccc4cc(CN5CCCC5)cnc4c3C)cc2)cc1
16 | 0.91 | 3.1 | 10 | 0.17 (≈ 0.397 µM) | O=C(Nc1ccc2c(c1)OCC(CN1CCCC1)=C2)c1ccc(-c2ccc(F)cc2)cc1

— ChEMBL document CHEMBL2029237, “Melanin-concentrating hormone receptor 1 antagonists. Synthesis and structure-activity relationships of novel 3-(aminomethyl)quinolines” (J Med Chem, 2012)
